Screens: PubChem BioAssay, several laboratories
PKD1 kinase inh – inhibitors of human PKD1 kinase, biochemical, fluorescence polarization. Serine/threonine-protein kinase D1 (Homo sapiens), Q15139. PKD1 kinase fluorescence polarization assay. inhibition, % (no concentration beside the values). 0.056% of 200,000 active. AID 797, 2007; in the data active = inhibition above about 50%
Mdm2 ligase inh – MDM2-luciferase reporter signal enhancers, primary screen, MDM2 E3 ligase inhibitor project, cell-based, luminescence, 1536-well; cell-based MDM2 ubiquitination luciferase reporter, 2 h; 0 = plate control, 100 = twice control, blank-subtracted; signal enhancement, % at 5 µM; 0.11% of 210,000 active;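 active = signal enhancement of 30% or more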;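 also: luminescence tracks abundance of the self-degrading MDM2-luciferase fusion protein; higher signal means inhibition of MDM2 E3 ligase activity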
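Timing – 2 h compound exposure at 37 °C · Assay system – mammalian cells stably expressing self-ubiquitinating, self-degrading MDM2 E3–luciferase fusion · Amount – 2000 cells seeded into each well · Measure – % luminescence enhancement versus blank-corrected plate control mean · Measured by – SteadyLite luminescence, 15 min reagent step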
p97 ATPase inh – inhibitors of human p97 ATPase, primary screen, biochemical. Transitional endoplasmic reticulum ATPase (Homo sapiens), P55072. recombinant p97 ATPase, Kinase-Glo ATP luminescence, 3 h. inhibition, % at 8 µM. 0.42% of 220,000 active. AID 1481, 2009; in the data active = inhibition above about 15%;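 also: 0% = DMSO vehicle and 100% = wells lacking enzyme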
DTT redox prof – compounds producing H2O2 with reducing agent – biochemical, NIH compound library profiling, artefact control for MLSCN library redox annotation, primary screen; DTT-dependent redox cycling H2O2, phenol red/HRP absorbance; 100% = 100 µM peroxide control, 0% = buffer; activation, % at 10 µM; 0.03% of 200,000 active;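 active = activation of at least 50% relative to the plate's high and low controls in the primary single-dose screen; inactive = activation below 50%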;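 also: compound incubated with DTT at 0.8 mM final as the reducing agent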
ROMK primary – ROMK potassium channel modulators, primary screen, cell-based, thallium flux, MLSMR library; ATP-sensitive inward rectifier potassium channel 1 (Homo sapiens), P48048; Tet-inducible ROMK, thallium flux fluorescence; actives lie on both sides; B-score at 10 µM; 2% of 130,000 active; AID 1918, 2009;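 active = signal ratio slope over the read window, or its plate-corrected B-score, at least 3 SD from the plate mean, either direction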;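 also: B-score of the F/F0 ratio slope over 7 to 12 s after thallium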
KCC2 mod – KCC2 cotransporter modulators, thallium flux, primary screen, cell-based, HEK293 KCC2, FluoZin-2 fluorescence, MLSMR; Solute carrier family 12 member 5 (Homo sapiens), Q9H2X9; KCC2 cells, thallium flux FluoZin-2 fluorescence; B-score of Tl+ flux slope (higher = more flux/activation; lower = inhibition) at 10 µM; 2.2% of 190,000 active;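 active = thallium flux slope and its plate-corrected score both differing from the plate sample mean at a set confidence after two filtering rounds, in either direction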;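 also: slope of fluorescence scaled to starting intensity during 10 to 20 s after thallium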
ROMK hit retest – ROMK channel modulator hit retest, confirmation, cell-based, thallium flux, duplicate, resupplied hits; normalized thallium flux (F/F0 slope) at 10 µM; AID 1917, 2009; shares compounds with ROMK primary; 54% of 3,000 active; fluorescence ratio; active compounds read low;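 active = Flux at 10 µM at least 3 SD below or above vehicle control mean in one or both replicates; inconclusive = no clear call, values can overlap the other calls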
* marks the source's active call; other numbers are inactive results; i = inactive; ? = inconclusive; . = no result given. Sampled rows, rich in hits. Any-hit rate of the full collection: about 3.4%.

SMILES	PKD1 kinase inh	Mdm2 ligase inh	p97 ATPase inh	DTT redox prof	ROMK primary	KCC2 mod	ROMK hit retest
COc1ccc(OC)c(C2=NOC(C(=O)NCc3ccccn3)C2)c1 (stereo not given)	-6.1	-21.4	13.9	-0.1	.	0.42	0.0759
O=C1CNC(=O)c2c(nc3n2CCC3)N1	-2.2	-10.7	-2.4	2.0	-0.0229	0.608	.
Cc1cccc(NC(=O)CSc2nnc(NC(=O)c3ccc(S(=O)(=O)N4CCOCC4)cc3)s2)c1C	-10.7	15.7	5.2	0.1	0.469	-0.916	0.0879
O=C(OC(c1ccc(NS(=O)(=O)c2ccccc2)cc1)(C(F)(F)F)C(F)(F)F)c1ccccc1	-8.0	-23.7	0.9	-0.7	-4.53*	-2.48	0.0621*
Cc1ccc(OCC(O)Cn2c(=N)n(Cc3ccccc3)c3ccccc32)cc1 (stereo not given)	8.2	1.5	0.1	0.3	-4.58*	.	0.0519*
COCCn1c(C)cc(C(=O)COc2cccnc2[N+](=O)[O-])c1C	-3.5	-9.0	2.0	-1.2	-0.00309	1.98	.
CC(=NCc1ccco1)c1c(C)[nH]n(-c2nc3ccccc3s2)c1=O	-5.4	-45.0	-3.7	0.9	.	-0.901	.
S=c1[nH]nc(NCCCN2CCOCC2)s1	.	-8.7	-0.1	.	.	0.702	.
CCn1c(SCc2nc(-c3cccs3)no2)nnc1-c1c[nH]c2ccccc12	-6.2	-12.6	7.5	-2.8	.	-0.82	0.057*
Cc1ccc(-c2ccc(/C=N/c3ncn[nH]3)o2)cc1Cl	-14.5	13.2	3.4	0.2	3.39*	0.283	0.0871
CN(C)c1ccc(-c2nc3ccccc3n2C)cc1	-5.1	-70.9	-21.4	-0.2	0.769	.	.
CCOC(=O)c1c(NC(=O)Nc2cccc(Cl)c2)sc(C)c1C	-6.1	-14.7	1.6	0.2	0.311	0.0318	.
COC(=O)Nc1nc2ccc(-c3n[nH]c(=O)c4ccccc34)cc2[nH]1	2.2	3.0	2.9	0.3	2.81*	0.167	?
COc1cccc(N2CC(=O)Nc3c(oc4nc(-c5ccccc5)cc(C)c34)C2=O)c1	.	-12.2	2.2	.	.	0.722	.
c1cn(CCCNc2ncnc3sc4c(c23)CCC4)cn1	-6.4	-8.4	-4.1	-3.1	.	-0.551	.
COc1ccc(C2=NN(C(C#N)c3ccc(OC)cc3)C(c3ccccc3)C2)cc1 (stereo not given)	-19.1	-21.7	-1.8	0.7	0.344	-0.352	.
CCN(c1ccccc1)S(=O)(=O)c1ccc(Cl)c(NC(=O)COC(=O)c2cccc(OC)c2O)c1	1.2	.	4.1	0.1	-0.444	-0.0143	.
CCN(c1ccccc1)c1ncnc2c1cnn2-c1ccccc1	0.6	-4.7	2.0	-0.9	.	.	0.0554*
O=C(CSc1nc2ccccc2n1CCc1ccccc1)N1CCOCC1	-5.4	-3.9	-4.8	0.3	0.378	0.445	.
O=C(Nc1cccnc1)c1ccc(Cl)c(S(=O)(=O)N2CCc3ccccc32)c1	-7.8	-14.3	8.3	-0.7	-3.79*	-1.23	0.0664*
CCOc1ccc(Oc2c(/C=N/NC(=O)COc3ccccc3OC)c(C)nn2-c2ccccc2)cc1	-16.0	0.2	-7.7	-0.6	0.559	0.865	.
COc1ccc(NC(=O)CCN2CCN(S(=O)(=O)c3cc(Cl)ccc3OC)CC2)cc1	-10.2	-14.4	-4.4	0.0	-3.34*	.	0.0607*
Cn1ncc([N+](=O)[O-])c1C(=O)Nc1nccs1	-13.1	-8.8	3.0	0.1	.	-0.0709	.
O=S(=O)(NC1CCN(Cc2ccccc2)CC1)c1ccc2ccccc2c1	-10.5	-13.8	-1.3	-1.5	-3.47*	0.0425	0.0644*
COc1ccccc1CNC(=O)C/C(C)=N/NC(=O)Cc1ccc(OC)c(OC)c1	-3.4	-3.1	-3.3	-0.7	1.18	0.729	.
SMILES	PKD1 kinase inh	Mdm2 ligase inh	p97 ATPase inh	DTT redox prof	ROMK primary	KCC2 mod	ROMK hit retest
Cc1cccc(NC(=S)N/N=C/c2cccc(O)c2)c1C	.	-5.7	-8.0	.	.	0.981	.
N=c1n(Cc2ccc(Cl)cc2)c2ccccc2n1CC(O)COc1ccccc1 (stereo not given)	9.0	10.5	11.6	-0.7	-4.16*	-0.1	0.0539*
O=C(c1ccc(-c2ccccc2)cc1)C1CCCN(C(=O)c2ccncc2)C1 (stereo not given)	-7.1	6.6	3.7	-1.4	.	-1.03	.
O=C(NC(=S)NCCCN1CCOCC1)c1ccc(Br)cc1	5.7	-21.7	-9.3	0.0	0.363	0.637	.
Cc1cc(C)cc(Oc2ccccc2C=O)c1	-10.1	0.2	2.2	1.4	.	.	.
COc1ccc(OC)c(C2NC(=S)NC3=C2N2CCC3CC2)c1 (stereo not given)	3.6	8.3	-0.2	0.4	2.95*	-0.851	0.0744
O=C(NCc1ccccn1)C1CC(c2ccccc2O)=NO1 (stereo not given)	-7.4	9.2	8.2	-1.0	2.56*	-1.6	0.0877
CCOC(=O)C1CCN(c2ncnc3c2oc2ccccc23)CC1	-12.2	-21.9	-2.2	1.3	-2.6	-1.66	.
c1ccc(CC2=NCCN2)cc1	-5.5	1.5	-5.8	0.0	3.1*	.	0.0794
CN(c1ccccc1)S(=O)(=O)c1cccc(NC(=O)c2ccncc2)c1	.	.	1.9	.	.	-0.904	0.0805
CCOc1ccc(-c2nc(C#N)c(NCc3ccco3)o2)cc1	-4.5	-19.4	1.4	-1.2	0.672*	.	0.0863
COc1ccc(C2COC(=O)C2=N)c(NC(=O)c2ccc(Cl)cc2)c1 (stereo not given)	0.3	7.8	5.1	-0.2	-0.644	0.422	.
CCC(=O)OCCNc1cc(Sc2nc3ccccc3s2)c2nonc2c1[N+](=O)[O-]	-1.5	-20.7	0.9	1.0	-2.35	3.24	.
O=C1c2ccccc2C(=O)N1CCCCSc1nc2ccccc2c(=O)n1CCCN1CCOCC1	5.0	-5.5	-13.6	-1.9	-3*	-0.214	0.0536*
O=C(N/N=C/c1c(O)n(-c2ccccc2Cl)c(=O)c2ccccc12)c1cccnc1	5.3	-6.7	11.6	-1.2	-3.56*	-1.3	0.0578*
